We go through 7 compounds from ChEMBL document CHEMBL1221389, “Fluorescent schweinfurthin B and F analogs with anti-proliferative activity” (2010).

For one test, the system named is A549. Put plainly: Cytotoxicity against human A549 cells after 44 hrs by MTT assay. Type of test: functional. Particulars: A549, 44 h, read-out: ED50 (the source's name). In outline:
(§1)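 Exposure to compound lasted 44 h. SF-295 cells were kept in RPMI 1640 and A549 cells in F-12, each with 10% FBS, antibiotics and L-glutamine, at 37 °C and 5% CO2. Medium was then replaced with MTT-containing medium (phenol red-free RPMI for SF-295, F-12 for A549) up to 48 h total. Cells were solubilized overnight at room temperature in HCl/Triton X-100/isopropanol stop solution, and absorbance was read at 540 and 650 nm. ED50 was derived from the dose-response.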

Test [1] deals with SF-295. Put plainly: Cytotoxicity against human SF295 cells after 44 hrs by MTT assay. Type of test: functional. Particulars: SF-295, 44 h, read-out: ED50 (the source's name). In outline: as §1
Test [2] relates to SF-295. Put plainly: Cellular uptake in human SF295 cells assessed as perinuclear localization at 500 nM after 24 hrs by fluorescence microscopy. Type of test: functional, cell-based. In outline:
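SF-295 glioma cells, from NCI, grown in RPMI 1640 with 10% FBS, amphotericin B, penicillin/streptomycin and L-glutamine at 37 °C, 5% CO2. Plated on coverslips and exposed to compound at 500 nM for 24 h at about 45% confluency. Then washed three times in PBS, fixed in 4% formaldehyde for 15 min, nuclei stained with DAPI, and compound fluorescence imaged.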

Calls of active or inactive are those of the source. The rule behind the calls is not given here. A value given as a limit tells only on which side of the number the result lay.

Take `COc1ccc(/C=C/c2cc(O)c(/C=C/c3ccc(N)cc3)c(OC)c2)cc1OC`: the values for the EC50 in the test on A549 and with SF-295 [1] were over 10000 nM and over 1000 nM, respectively.
Regarding `COc1cc(/C=C/c2cc3c(c(OC)c2)O[C@]2(C)C[C@@H](O)[C@@H](O)C(C)(C)[C@H]2C3)cc(O)c1/C=C/c1ccc(N)cc1`, the EC50 in the test on A549 is 3200 nM; with SF-295 [1], 20 nM.
Regarding `COc1cc(/C=C/c2cc3c(c(OC)c2)O[C@]2(C)CC[C@@H](O)C(C)(C)[C@H]2C3)cc(O)c1/C=C/c1ccc([N+](=O)[O-])cc1`, the EC50 with A549 amounted to 2700 nM; in the test with SF-295 [1] it was 100 nM. The outcome in the test on SF-295 [2] was Active.
In the case of `COc1cc(/C=C/c2cc3c(c(OC)c2)O[C@]2(C)C[C@@H](O)[C@@H](O)C(C)(C)[C@H]2C3)cc(O)c1/C=C/c1ccc([N+](=O)[O-])cc1`, the EC50 was 700 nM in the test with A549 and 40 nM in the test on SF-295 [1].
With `COc1cc(/C=C/c2cc3c(c(OC)c2)O[C@]2(C)CC[C@@H](O)C(C)(C)[C@H]2C3)cc(O)c1/C=C/c1ccc(N)cc1`, the figures for the EC50 with A549 and in the test with SF-295 [1] were 3000 nM and 400 nM, respectively.
As to `COc1ccc(/C=C/c2cc(O)c(/C=C/c3ccc([N+](=O)[O-])cc3)c(OC)c2)cc1OC`, the EC50 was over 10000 nM with A549 and over 1000 nM with SF-295 [1].
For `COc1cc(/C=C/c2cc(O)c(/C=C/c3ccc([N+](=O)[O-])cc3)c(O)c2)cc2c1O[C@]1(C)CC[C@@H](O)C(C)(C)[C@H]1C2`, in that order: 800 nM and 50 nM.
